Compound activity (PubChem BioAssay)
hiPSC survival – enhancers of single-cell hiPSC survival, primary screen, ATPlite luminescence; 100% = ROCK inhibitor wells, 0% = DMSO; survival enhancement, % at 20 µM; hit rate 0.044% among 360,000; AID 602274, 2012; in the data active means survival enhancement above about 18%;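 further: cells exposed to compounds for 16 hours before the ATP read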
MC4R barr agon – MC4R agonists recruiting beta-arrestin, primary screen, cell-based, luminescence, agonist arm of biased-ligand search; activation, % at 8.9 µM; Melanocortin receptor 4 (Homo sapiens), P32245; U2OS MC4R beta-arrestin complementation; percent of melanotan II response, DMSO zero; hit rate 0.98% among 360,000;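 active means activation above a per-plate cutoff, the mean activation of sample wells on that plate plus 3 SD, cut at about 8% in these data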
Target sequence (P32245 whole entry, looked up): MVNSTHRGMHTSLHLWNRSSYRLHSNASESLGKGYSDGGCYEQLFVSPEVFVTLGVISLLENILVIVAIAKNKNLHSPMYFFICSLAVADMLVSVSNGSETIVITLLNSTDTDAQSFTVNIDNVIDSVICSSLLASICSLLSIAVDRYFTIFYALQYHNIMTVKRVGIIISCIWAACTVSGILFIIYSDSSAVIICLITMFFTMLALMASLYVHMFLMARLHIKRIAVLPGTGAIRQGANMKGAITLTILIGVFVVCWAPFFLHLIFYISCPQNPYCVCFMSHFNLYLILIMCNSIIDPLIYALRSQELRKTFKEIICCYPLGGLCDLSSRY
MC4R antag cAMP – MC4R antagonists of cAMP signaling, primary screen, cell-based, TR-FRET, antagonist arm of biased-ligand search; Melanocortin receptor 4 (Homo sapiens), P32245; MC4R-expressing cells, MTII-stimulated cAMP, LANCE TR-FRET; inhibition, % at 6.5 µM; hit rate 0.48% among 360,000; AID 540295, 2011;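 active means inhibition above its plate's cutoff, the mean of tested wells on that plate plus 3 SD, cut at about 29% in these data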
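Material: human MC4R-expressing U2OS cells. Probe or stimulus: Melanotan II challenge. Dosing: 6.5 µM single dose. Times: 30-min compound, 1-h challenge, 1-h detection, room temperature. Technique: TR-FRET with Eu-cAMP and labeled anti-cAMP, 671 nm. Replication: singlicate.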
ABCB6 inh 2 – ABCB6 transporter inhibitors, primary screen, K562-ABCB6 cells, flow cytometry, MLPCN library; K562-ABCB6 porphyrin accumulation, 1 h; stronger effect = lower value; fluorescence ratio to DMSO, % at 10 µM; hit rate 0.19% among 360,000; AID 602162, 2011;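 active means fluorescence ratio to DMSO below 75%, the collection mean minus 3 SD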;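 further: signal is porphyrin accumulated inside mitochondria; lower ratio means ABCB6 inhibition with less porphyrin fluorescence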
TbMetRS inhib – T. brucei MetRS inhibitors, primary screen, biochemical, luminescence. methionyl-tRNA synthetase (Trypanosoma brucei brucei). AID 624268, 2012. hit rate 0.4% among 360,000. inhibition, % at 11.9 µM. purified T. brucei MetRS, ATP depletion, Kinase-Glo luminescence;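 active means inhibition above a per-plate cutoff of the control wells' mean inhibition plus 3 SD, cut at about 5.5% in these data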
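Material – parasite MetRS enzyme · Medium – HEPES-MgCl2-KCl buffer plus DTT, spermine, BSA, pyrophosphatase · Reagent – ATP, methionine and E. coli bulk tRNA substrates · Times – 15 min enzyme-compound preincubation, 2 h reaction, 10 min detection, 25 °C · Measured by – luminescence of leftover ATP · Evaluation – percent inhibition relative to median high and low control wells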
Granule exo inh – LAMP-1 surface exposure blockers, TALL-104 cells – cell-based, flow cytometry, MLPCN library, primary screen; inhibition, % at 10 µM; AID 651702, 2012; TALL-104 LAMP-1 surface exposure; cells stimulated with thapsigargin and PMA; hit rate 0.66% among 360,000;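 active means inhibition above about 55%, limit read from the data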
ABCB6 inh CP1 – ABCB6 transporter inhibitors, confirmation, K562-ABCB6 cells, flow cytometry, cherry pick 1; ratio response (% of DMSO), % at 10 µM; shares compounds with ABCB6 inh 2; K562-ABCB6 porphyrin accumulation, 1 h; stronger effect = lower value; 700 tested, under 10 active;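 active means repeat-averaged ratio response below 75% of DMSO, the collection mean minus 3 SD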;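 further: median porphyrin fluorescence at 575 nm with 488 nm excitation from mitochondria; lower ratio means less porphyrin signal so ABCB6 inhibition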
Hits are given with their value; i = inactive; nt = not tested or not shown. This is a sample that favours compounds with a hit; in the whole collection about 2.6% have one here.

SMILES | hiPSC survival | MC4R barr agon | MC4R antag cAMP | ABCB6 inh 2 | TbMetRS inhib | Granule exo inh | ABCB6 inh CP1
O=C(CCCCCn1c(=S)[nH]c2ccc(Br)cc2c1=O)NCC1CCCO1 (centres undefined) | i | i | i | i | i | i | nt
CC(=O)c1cccc(NC(=O)CSc2nnc(-c3ccc(S(=O)(=O)N4CCCC4)cc3)o2)c1 | i | i | i | i | i | i | nt
CC(=O)c1ccc(Nc2nc(C(N)Cc3ccc(C(F)(F)F)cc3)cs2)cc1 (centres undefined) | i | i | i | i | i | i | nt
CC(=O)Nc1ccc(-c2ccnc3c2CC(C(=O)Nc2ccccc2)O3)cc1 (centres undefined) | i | i | i | i | i | i | i
O=C1CN(C(=O)/C=C/c2ccc(Cl)cc2Cl)CCN1 | i | i | i | i | i | i | nt
C=C(C)Cn1c(-c2ccccc2)nc2ccccc21 | i | i | i | i | i | i | nt
Cc1cc(C)c(Cc2c(C)nc3c(C(=O)NCc4ccco4)cnn3c2C)c(C)c1 | i | i | i | i | i | i | i
CS(=O)(=O)c1ccc(CNC(=O)C2(C(F)(F)F)C/C(=C\Cc3ccccc3)CCCO2)cc1 (centres undefined) | i | i | i | i | i | i | nt
O=C(Nc1ccccc1C(=O)NCc1ccco1)c1ccccc1 | i | i | i | i | i | i | nt
CC(=O)c1cccc(-c2ccnc3c2CC(C(=O)Nc2ccc4c(c2)OCO4)O3)c1 (centres undefined) | i | i | i | i | i | i | i
CC1C(=O)Nc2ccccc2N1C(=O)C1CC1 (centres undefined) | i | i | i | 72 | i | i | i
Cc1ccc(S(=O)(=O)Oc2ccccc2/C=N/NC(=O)c2c(Cl)cnn2C)cc1 | i | i | i | i | i | i | nt
COCCNC(=O)COc1ccc(C)cc1C(=O)c1cc(C#N)c(=O)n(C2CC2)c1 | i | i | i | i | i | i | nt
CCOc1cc(/C=C2\N=C(C)OC2=O)cc(Br)c1OCCc1ccccc1 | i | i | i | i | i | i | nt
CCOc1ccc(-c2nnn(CC(=O)Nc3cc(OC)ccc3OC)n2)cc1OCC | i | i | i | i | i | i | nt
CCOc1cc(C(=O)N2CCN(C/C=C/c3ccccc3)CC2)cc(OCC)c1OCC | i | i | i | 67 | i | i | i
CC(=O)Nc1ccc(NC(=O)C2Cc3c(-c4cccc(C(C)=O)c4)ccnc3O2)cc1 (centres undefined) | i | i | i | i | i | i | i
CC(NC(=O)CN1CCc2ccccc21)c1ccccc1 (centres undefined) | i | i | i | 59 | i | i | i
Cc1ccccc1OCC(=O)N(CC(C)C)c1c(N)n(CC(C)C)c(=O)[nH]c1=O | i | i | i | i | i | i | nt
Cc1c(Cc2ccccc2)sc(/N=C/c2ccc3ccccc3c2)c1C(N)=O | i | i | i | i | i | i | nt
O=C(CN1C(=O)NC2(CCOc3ccccc32)C1=O)Nc1ccc(Br)cc1F (centres undefined) | i | i | i | i | i | i | nt
NS(=O)(=O)c1cccc(NC(=O)COC(=O)Cc2ccc(S(=O)(=O)N3CCOCC3)s2)c1 | i | i | i | i | i | i | nt
CSc1nc2sc3c(c2c(=O)n1C)CCCC3 | i | i | i | i | i | i | nt
COc1ccc(N(CC(=O)NCCC2=CCCCC2)S(=O)(=O)c2c(C)[nH]c(=O)[nH]c2=O)cc1 | i | i | i | i | i | i | nt
COc1ccc(NC(=O)C2Cc3c(-c4cccc(NC(C)=O)c4)ccnc3O2)cc1 (centres undefined) | i | i | i | i | i | i | i
SMILES | hiPSC survival | MC4R barr agon | MC4R antag cAMP | ABCB6 inh 2 | TbMetRS inhib | Granule exo inh | ABCB6 inh CP1
Cc1ccc(NC2=C/C(=N/S(=O)(=O)c3cccs3)c3ccccc3C2=O)cc1 | i | i | i | i | i | i | nt
O=C(Nc1cccnc1)C1Cc2c(-c3ccco3)ccnc2O1 (centres undefined) | i | i | i | 74 | i | i | i
O=C(CSc1nc2c(c(=O)[nH]1)CCCC2)Nc1ccc(Cl)cc1F | i | i | i | 70 | i | i | i
C#CCOCCOCCOCCNc1nc(N2CCN(C(=O)CCCCCCCCCCNC(=O)Cn3cc(CCCCCN)nn3)CC2)nc(N2CCN(C(=O)CCCCCCCCCCNC(=O)[C@@H](CCC(=O)O)n3cc(CCCCCN)nn3)CC2)n1 | i | i | i | i | i | i | nt
COc1cc(/C=N/NC(=O)CCn2c3ccccc3c3ccccc32)cc(OC)c1OC | i | i | i | i | i | i | nt
C=CCC[C@@H](Cc1ccc(F)cc1)C(=O)OC[C@@H](Cc1c[nH]c2ccccc12)NC(=O)[C@@H](CC=C)CC(=O)N(CCO)Cc1ccccc1 | i | i | i | i | i | i | nt
O=S(=O)(c1ccc2ccccc2c1)N1CCN(C2CCN(Cc3ccccc3)CC2)CC1 | i | i | i | 48 | i | i | i
O=C(Nc1cccc(Cl)c1)Nc1nnc([C@H]2C[C@H](O)[C@@H](CO)O2)s1 | i | i | i | i | i | i | nt
Cc1cc(NC(=O)c2cccc(S(=O)(=O)N3CCCCCC3)c2)no1 | i | i | i | 70 | i | i | i
CCC(=Nc1ccccc1)C1=C(O)CCCC1=O | i | i | i | i | i | i | nt
COC(=O)C1=CNC=C(C(=O)OC)C1c1cccc2ccccc12 | i | i | i | 71 | i | i | i
COc1ccc(NC(=O)C2Cc3c(-c4cccc(F)c4)ccnc3O2)cc1OC (centres undefined) | i | i | i | 69 | i | i | i
CCOC(=O)c1c[nH]c(=S)n(-c2ccccc2)c1=O | i | i | i | i | i | i | nt
Cc1ccc(-n2c(C(C)n3nc(C)c([N+](=O)[O-])c3C)n[nH]c2=S)cc1 (centres undefined) | i | i | i | 61 | i | i | i
CC(C(=O)NC(=O)NC1CCCCC1)N1CCN(C(c2ccccc2)c2ccccc2)CC1 (centres undefined) | i | i | i | 73 | i | i | i
Cc1ccc(-c2cc(C(F)(F)F)c(C#N)c(SCCC#N)n2)o1 | i | i | i | 71 | i | i | i
COC(CNC(=O)c1cnn2c(C)c(Cc3ccccc3)c(C)nc12)OC | i | i | i | i | i | i | i
